A selection: hits, their analogues and other compounds. The true share with any hit is near 2.3%.
OXTR ag = human OXTR agonism. CHO-OTR cells, Fluo-8 calcium fluorescence; normalized: DMSO 0%, oxytocin 100%. AID 2435. activation, % at 3 µM. actives 0.32% (n = 320,000). P30559;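 active = activation above the mean of all tested compounds plus 3 SD, cutoff set per screening run, cut at about 20% in these data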;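 also: peak over basal fluorescence ratio from a 100 s FLIPR kinetic read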
Target sequence (P30559 whole entry, looked up): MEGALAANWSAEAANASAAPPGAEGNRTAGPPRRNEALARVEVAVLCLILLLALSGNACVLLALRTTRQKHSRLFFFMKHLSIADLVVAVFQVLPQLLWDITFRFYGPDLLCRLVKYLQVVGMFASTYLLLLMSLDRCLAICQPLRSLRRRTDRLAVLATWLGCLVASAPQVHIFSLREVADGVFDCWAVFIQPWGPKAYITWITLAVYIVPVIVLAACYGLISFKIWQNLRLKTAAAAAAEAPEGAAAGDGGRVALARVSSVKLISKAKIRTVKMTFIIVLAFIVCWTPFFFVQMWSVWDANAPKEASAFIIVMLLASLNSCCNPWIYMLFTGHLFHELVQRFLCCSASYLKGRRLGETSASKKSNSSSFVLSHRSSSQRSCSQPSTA
TAAR1 ag = human TAAR1 agonism | Q96RJ0 | activation, % at 3 µM | actives 0.99% (n = 360,000) | CHO RD-HGA16 TAAR1, Fluo-8 calcium fluorescence; vehicle wells 0%, saturating PEA agonist 100%;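 active = activation above the mean activation of all test compounds in the run plus 3 SD, cut at about 38% in these data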
Target sequence (Q96RJ0 whole entry, looked up): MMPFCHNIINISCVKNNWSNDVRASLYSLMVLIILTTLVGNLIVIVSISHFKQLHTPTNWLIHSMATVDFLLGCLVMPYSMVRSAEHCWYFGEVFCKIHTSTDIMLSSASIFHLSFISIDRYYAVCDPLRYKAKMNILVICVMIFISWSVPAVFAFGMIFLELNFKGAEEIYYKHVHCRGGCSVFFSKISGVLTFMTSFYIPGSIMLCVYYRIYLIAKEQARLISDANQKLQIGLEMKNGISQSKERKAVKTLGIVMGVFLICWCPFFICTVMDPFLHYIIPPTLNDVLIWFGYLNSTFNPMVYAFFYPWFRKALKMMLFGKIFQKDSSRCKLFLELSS
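test system = CHO RD-HGA16 cells carrying human TAAR1 plus Gα16 | schedule = 17-24 h seeding, 75 min 37 °C dye, 30 min RT | compound dosing = 3 µM single concentration | control set = DMSO and PEA EC100 | replicates = n 1 | signal = Fluo-8 fluorescence, 5 s baseline then 140 s kinetic read | measure = percent activation vs PEA EC100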
V1aR counter = activates human V1a receptor in oxytocin agonist counter-screen; CHO-V1R cells, Fluo-8 calcium fluorescence, agonist mode; 0% DMSO, 100% 3 nM vasopressin; AID 2797; actives 0.25% (n = 320,000); activation, % at 3 µM; P37288;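 active = activation above the mean activation of all tested compounds plus 3 SD, per screening run, cut at about 20% in these data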;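 also: signal is peak over basal fluorescence ratio across a 100 second FLIPR read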
TAAR1 antagonist = human TAAR1 antagonism; inhibition, % at 3 µM; Q96RJ0; actives 1.5% (n = 360,000); AID 624466; CHO RD-HGA16 TAAR1, Fluo-8 calcium fluorescence, antagonist;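 active = inhibition above a per-plate cutoff, the mean inhibition of test compounds on that plate plus 3 SD, cut at about 49% in these data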;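 also: 0% = DMSO plus EC80 beta-PEA response and 100% = DMSO alone without agonist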
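Material: CHO RD-HGA16 cells bearing hTAAR1; compound dosing: one-point dosing, 3 µM nominal final; schedule: dye loading 75 min at 37 °C, then 30 min room temperature; measured by: calcium fluorescence with Fluo-8; control set: vehicle and agonist controls; replication: n of 1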
OXTR potentiate = potentiators of human oxytocin receptor. actives 0.061% (n = 320,000). AID 2445. P30559. CHO-OTR cells, Fluo-8 calcium fluorescence, potentiator mode; 0% = oxytocin EC15, 100% = EC100. activation, % at 3 µM;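 active = activation above that plate's cutoff, the mean activation of tested compounds plus 3 SD, cut at about 6.6% in these data, passing the limit was not always enough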;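 also: 100% uses oxytocin at 75 nM as the full agonist control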
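Material: human OTR in CHO cells. Compound: 3.0 µM, one dose. Timing: compound 6 min at room temperature before oxytocin, 100 s read. Evaluation: % activation of max/min ratio relative to oxytocin controls. Replication: single well per compound, singlicate. Signal: Fluo-8 calcium dye fluorescence.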
nonsel antag count = counter-screen for TAAR1 antagonists: nonselective antagonists. shares compounds with TAAR1 antagonist. AID 651780. inhibition, % at 3 µM. actives 77% (n = 2,400). counterscreen cell line, calcium fluorescence, antagonist mode; in the data active = inhibition above about 22%;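 also: CHO-Ga16 host cells stimulated with ATP at an EC80 level; 0% = agonist EC80 plus vehicle and 100% = vehicle without agonist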
TAAR1 antag conf = human TAAR1 antagonism, confirmed | shares compounds with TAAR1 antagonist | TAAR1-expressing cells, fluorescence antagonist read-out | inhibition, % at 3 µM | actives 40% (n = 2,400) | AID 651785; in the data active = inhibition above about 49%;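 also: CHO-Ga16 host cells challenged with agonist PEA near its EC80; 0% = agonist at EC80 plus vehicle and 100% = vehicle with no agonist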
Ga16 nonsel ag = nonselective Ga16 agonist in TAAR1 antagonist counter-screen. shares compounds with TAAR1 antagonist. actives 18% (n = 2,400). AID 651953. activation, % at 3 µM. Ga16-expressing cells, calcium fluorescence, agonist counterscreen; in the data active = activation above about 12%;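 also: 0% = vehicle wells and 100% = saturating stimulus response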
TAAR1 ag counter = activates human TAAR1 in antagonist counter-screen | shares compounds with TAAR1 antagonist | hTAAR1 cell line, fluorescence activation, agonist mode | activation, % at 3 µM | actives 2% (n = 2,400); in the data active = activation above about 37%;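 also: CHO cells stably expressing TAAR1 with calcium dye readout; 0% = DMSO vehicle and 100% = full agonist response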
* hit, by the source's call.

How did COc1ccccc1NS(=O)(=O)c1cccc(NC(=O)Nc2ccccc2)c1 do in these assays?
OXTR ag: 15; TAAR1 ag: 35; V1aR counter: 18; TAAR1 antagonist: 98*; OXTR potentiate: -10; nonsel antag count: 60*; TAAR1 antag conf: 94*; Ga16 nonsel ag: 15*; TAAR1 ag counter: 50*

What do the screens show for `CC1=C(C(=O)Nc2cc(C(=O)N3CCN(c4cccc(C)c4C)CC3)ccc2C)SCCO1`?
OXTR ag: 6; TAAR1 ag: 6; V1aR counter: 8; TAAR1 antagonist: 62*; OXTR potentiate: -13; nonsel antag count: 34*; TAAR1 antag conf: 46; Ga16 nonsel ag: 5; TAAR1 ag counter: 4

Results for C=CC[C@@H](Cc1ccc(F)cc1)C(=O)OC[C@H]1CCCN1C(=O)[C@@H](CC=C)CC(=O)N[C@H](CO)Cc1ccccc1 ?
OXTR ag: -2; TAAR1 ag: 22; V1aR counter: 4; TAAR1 antagonist: 81*; OXTR potentiate: -1; nonsel antag count: 41*; TAAR1 antag conf: 43; Ga16 nonsel ag: 13*; TAAR1 ag counter: 7

How did COc1ccc(-c2ccc(CN3C(CC(C)C)C(=O)N(Cc4cn(CCC5OCCCO5)nn4)CCS3(=O)=O)cc2)cc1OC (stereo not given) do in these assays?
TAAR1 ag: 7; TAAR1 antagonist: 57*; nonsel antag count: 24*; TAAR1 antag conf: 33; Ga16 nonsel ag: 7; TAAR1 ag counter: 6

Results for CC1CCC(NC(=O)C2CCN(S(=O)(=O)c3cccc4nonc34)CC2)CC1 (stereo not given) ?
OXTR ag: 0; TAAR1 ag: 3; V1aR counter: 1; TAAR1 antagonist: -31; OXTR potentiate: -12

Results for COc1ccc(-c2csc(NC(=O)CN3C(=O)C4CC=CCC4C3=O)n2)cc1OC (stereo not given) ?
OXTR ag: 4; TAAR1 ag: 12; V1aR counter: 4; TAAR1 antagonist: 27; OXTR potentiate: -11

What do the screens show for `O=C(NCC(c1ccco1)N1CCc2ccccc2C1)c1ccccc1` (stereo not given)?
OXTR ag: -2; TAAR1 ag: 3; V1aR counter: -1; TAAR1 antagonist: -17; OXTR potentiate: 0

How did Cc1ccc(NC(=O)N(Cc2ccco2)C(C)c2ccco2)cc1C (stereo not given) do in these assays?
OXTR ag: -2; TAAR1 ag: -1; V1aR counter: -1; TAAR1 antagonist: -3; OXTR potentiate: -3

What do the screens show for `CCCCOC(=O)Cn1c(=N)n(CCC)c2ccccc21`?
OXTR ag: 0; TAAR1 ag: 2; V1aR counter: 0; TAAR1 antagonist: -26; OXTR potentiate: -15

Results for COc1ccc(OC)c(-c2cc(C(=O)N3CCN(c4ncccn4)CC3)c3ccccc3n2)c1 ?
OXTR ag: -3; TAAR1 ag: 11; V1aR counter: 1; TAAR1 antagonist: 78*; OXTR potentiate: -2; nonsel antag count: 28*; TAAR1 antag conf: 47; Ga16 nonsel ag: 7; TAAR1 ag counter: 20

Results for C=CCC[C@H](Cc1ccc(F)cc1)C(=O)OC[C@H]1CCCN1C(=O)[C@@H](CC=C)CC(=O)NCCO ?
OXTR ag: 0; TAAR1 ag: 2; V1aR counter: 1; TAAR1 antagonist: -3; OXTR potentiate: -5

What do the screens show for `COc1ccc(NC(=O)Nc2cccc3ccccc23)c(OC)c1`?
OXTR ag: 1; TAAR1 ag: 24; V1aR counter: 1; TAAR1 antagonist: 59*; OXTR potentiate: -9; nonsel antag count: 18; TAAR1 antag conf: 42; Ga16 nonsel ag: 3; TAAR1 ag counter: 4

Results for O=C(COc1ccc(Cl)cc1Cl)NCCN1CCCC1 ?
TAAR1 ag: 2; TAAR1 antagonist: -15

What do the screens show for `N#CC(c1ccc(Cl)cc1)c1nc2ccccc2nc1C(F)(F)F` (stereo not given)?
OXTR ag: -1; TAAR1 ag: -1; V1aR counter: 0; TAAR1 antagonist: 57*; OXTR potentiate: -5; nonsel antag count: 7; TAAR1 antag conf: 31; Ga16 nonsel ag: 1; TAAR1 ag counter: -2

How did O=C1CCCCC1C(Nc1ccc(Cl)cc1)c1ccccc1 (stereo not given) do in these assays?
OXTR ag: -2; TAAR1 ag: 11; V1aR counter: -1; TAAR1 antagonist: 68*; OXTR potentiate: -8; nonsel antag count: 13; TAAR1 antag conf: 45; Ga16 nonsel ag: 7; TAAR1 ag counter: 10

How did CCOC(=O)C1(Cc2ccccc2C)CCCN(C(=O)c2ccccn2)C1 (stereo not given) do in these assays?
OXTR ag: -1; TAAR1 ag: 16; V1aR counter: -1; TAAR1 antagonist: -21; OXTR potentiate: -10

How did c1ccc(NCCc2ccccn2)cc1 do in these assays?
TAAR1 ag: 0; TAAR1 antagonist: 22

How did CN(C)c1ccc(C(C(=O)NCC2CCCO2)N(Cc2ccccc2)C(=O)c2snc(C(N)=O)c2N)cc1 (stereo not given) do in these assays?
OXTR ag: 3; TAAR1 ag: 22; V1aR counter: 3; TAAR1 antagonist: 65*; OXTR potentiate: -20; nonsel antag count: 33*; TAAR1 antag conf: 57*; Ga16 nonsel ag: 13*; TAAR1 ag counter: 16

How did COc1ccc(S(=O)(=O)N2CCN(C)CC2c2ccccc2)cc1 (stereo not given) do in these assays?
OXTR ag: -1; TAAR1 ag: 8; V1aR counter: 0; TAAR1 antagonist: 13; OXTR potentiate: -4

What do the screens show for `Cc1ccc(NC(=O)Nc2cccnc2)cc1NC(=O)Nc1cccnc1`?
OXTR ag: -1; TAAR1 ag: 2; V1aR counter: 1; TAAR1 antagonist: 50*; OXTR potentiate: -6; nonsel antag count: 19; TAAR1 antag conf: 35; Ga16 nonsel ag: 3; TAAR1 ag counter: 4
